Laboratory results taken from ChEMBL document CHEMBL5370639, “Structure-Based Lead Optimization of Enterovirus D68 2A Protease Inhibitors” (J Med Chem, 2023).

Experiments:
[1] = Inhibition of Enterovirus D68 US/KY/14-18953 2A protease expressed in Escherichia coli BL21(DE3) using Dabcyl-KIRIVNT/GPGEGGE-Edans as substrate incubated for 2 hrs by FRET assay
enterovirus D68 [2] = assay: Antiviral activity against enterovirus D68 US/MO/14-18947 infected in human RD cells assessed as reduction in virus induced cytopathic effect by neutral red staining based CPE assay; assay type: functional, organism-based; details: Enterovirus D, US/MO/14-18947, RD
Outline: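 RD cells seeded overnight to ~90% confluency, washed with PBS containing Mg/Ca, infected with virus in DMEM/2% FBS/30 mM MgCl2 for at least 1 h at 33 °C, then compound added. Cells stained with 66 μg/mL neutral red for 2 h; uptake read at 540 nm. EC50 from dose-response fit; mean ± SD of two independent experiments, three repeats each.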

RD = assay: (§1) Cytotoxicity against human RD cells assessed as reduction in cell viability by neutral red staining based CPE assay; assay type: toxicity; details: rd
Outline: (§2)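 Uninfected RD cells, grown overnight to ~90% confluency, treated with compound under otherwise the same handling as the antiviral assay. Viability by neutral red uptake (66 μg/mL, 2 h, absorbance 540 nm). CC50 from best-fit dose-response curve; mean ± SD of two independent experiments, three repeats each.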

[3] = Binding affinity to Enterovirus D68 US/KY/14-18953 2A protease expressed in Escherichia coli BL21(DE3) assessed as inhibition constant using Dabcyl-KIRIVNT/GPGEGGE-Edans as substrate incubated for 2 hrs by FRET assay
Outline: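 Progression-curve kinetics: FRET substrate at 40 μM final in 50 mM Tris pH 7.0, 100 mM NaCl, 2 mM DTT, 10% glycerol with varying inhibitor; reaction started by adding 2Apro to 0.4 μM final. Fluorescence (ex 360/40, em 460/40 nm) read every 71 s for 2 h at 30 °C. Curves fitted by the Morrison equation or an earlier-described equation.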

enterovirus D68 [4] = assay: Antiviral activity against enterovirus D68 US/MO/14-18947 infected in human RD cells assessed as reduction in virus plaque formation measured after 3 days by neutral red staining assay; assay type: functional, organism-based; details: Enterovirus D, US/MO/14-18947, RD, 72 h
Outline: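 RD cells infected with virus in DMEM/2% FBS/30 mM MgCl2 for at least 1 h at 33 °C, then given compound under a 1.2% avicel microcrystalline cellulose overlay. Cells stained after 3 days and plaques counted. EC50 from curve fitting; mean ± SD of two repeats.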

enterovirus D68 [5] = assay: Antiviral activity against enterovirus D68 US/MO/14-18949 infected in human RD cells assessed as reduction in virus induced cytopathic effect by neutral red staining based CPE assay; assay type: functional, organism-based; details: Enterovirus D, US/MO/14-18949, RD
Outline: (§3)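 RD cells were seeded overnight to about 90% confluency and washed with PBS containing Ca/Mg. They were infected with virus in DMEM with 2% FBS and 30 mM MgCl2 for at least 1 h at 33 °C in 5% CO2, then compound was added. Viability was read by neutral red staining (66 μg/mL, 2 h) at A540. EC50 was taken from dose-response curve fits.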

enterovirus D68 [6] = assay: Antiviral activity against enterovirus D68 US/IL/14-18952 infected in human RD cells assessed as reduction in virus induced cytopathic effect by neutral red staining based CPE assay; assay type: functional, organism-based; details: Enterovirus D, US/IL/14-18952, RD; outline: as §3
enterovirus D68 [7] = assay: Antiviral activity against enterovirus D68 US/IL/14-18956 infected in human RD cells assessed as reduction in virus induced cytopathic effect by neutral red staining based CPE assay; assay type: functional, organism-based; details: Enterovirus D, US/IL/14-18956, RD; outline: as §3
enterovirus D68 [8] = assay: Antiviral activity against enterovirus D68 US/KY/14-18953 infected in human RD cells assessed as reduction in virus induced cytopathic effect by neutral red staining based CPE assay; assay type: functional, organism-based; details: Enterovirus D, US/KY/14-18953, RD; outline: as §3
[9] = as §1; assay type: toxicity; details: RD cells; outline: as §2
Cytochrome P450 1A2 = target: T1, Cytochrome P450 1A2 (Homo sapiens, UniProt P05177); assay: Inhibition of CYP1A2 (unknown origin); assay type: ADME
T1 sequence (P05177 whole entry): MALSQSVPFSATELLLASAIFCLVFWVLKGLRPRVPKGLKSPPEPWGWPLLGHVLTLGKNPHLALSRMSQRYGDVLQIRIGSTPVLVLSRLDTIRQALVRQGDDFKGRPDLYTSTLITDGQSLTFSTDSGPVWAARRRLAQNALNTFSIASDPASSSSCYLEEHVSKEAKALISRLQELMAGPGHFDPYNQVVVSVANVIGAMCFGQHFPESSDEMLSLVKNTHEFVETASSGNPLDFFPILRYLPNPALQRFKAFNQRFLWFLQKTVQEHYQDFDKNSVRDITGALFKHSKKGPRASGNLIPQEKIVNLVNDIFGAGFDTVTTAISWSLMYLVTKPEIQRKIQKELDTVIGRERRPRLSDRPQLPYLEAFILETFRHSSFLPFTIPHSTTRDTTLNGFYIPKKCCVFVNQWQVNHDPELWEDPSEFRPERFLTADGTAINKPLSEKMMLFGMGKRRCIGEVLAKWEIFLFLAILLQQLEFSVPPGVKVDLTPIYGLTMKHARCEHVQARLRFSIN

Cytochrome P450 2C9 = Cytochrome P450 2C9 (Homo sapiens, UniProt P11712); assay: Inhibition of CYP2C9 (unknown origin); assay type: ADME
Cytochrome P450 2C19 = Cytochrome P450 2C19 (Homo sapiens, UniProt P33261); assay: Inhibition of CYP2C19 (unknown origin); assay type: ADME
Cytochrome P450 2D6 = Cytochrome P450 2D6 (Homo sapiens, UniProt P10635); assay: Inhibition of CYP2D6 (unknown origin); assay type: ADME
Cytochrome P450 3A = Cytochrome P450 3A (Homo sapiens, UniProt P08684+P20815+Q9HB55+P24462); assay: Inhibition of CYP3A (unknown origin); assay type: ADME, protein assay
[10] = Toxicity in BALB/c mouse assessed as survival at 100 mg/kg, ip administered on day 1 and followed by 200 mg/kg, ip on day 3, 300 mg/kg, ip on day 7, 400 mg/kg, ip on day 12 measured after 16 days of initial dose; assay type: organism-based; details: in vivo, 1000 mg/kg, 384 h, time 16 day
Outline: (§4)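 Three female BALB/c mice of about 19 g each received i.p. doses in corn oil with 10% DMSO, escalating in the same animals. They were given 100 mg/kg first, then 200, 300 and 400 mg/kg on days 1, 3, 7 and 12, with time for elimination between doses. Body weight and general health were monitored throughout the study.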

[11] = Toxicity in BALB/c mouse assessed as mortality at 100 mg/kg, ip administered on day 1 and followed by 200 mg/kg, ip on day 3, 300 mg/kg, ip on day 7, 400 mg/kg, ip on day 12 measured after 16 days of initial dose; assay type: organism-based; details: in vivo, 384 h, time 16 day; outline: as §4
[12] = Toxicity in BALB/c mouse assessed as change in body weight at 100 mg/kg, ip administered on day 1 and followed by 200 mg/kg, ip on day 3, 300 mg/kg, ip on day 7, 400 mg/kg, ip on day 12 measured after 16 days of initial dose; assay type: organism-based; details: in vivo, 384 h, time 16 day; outline: as §4

Sequence of Cytochrome P450 2C19 (P33261 whole entry): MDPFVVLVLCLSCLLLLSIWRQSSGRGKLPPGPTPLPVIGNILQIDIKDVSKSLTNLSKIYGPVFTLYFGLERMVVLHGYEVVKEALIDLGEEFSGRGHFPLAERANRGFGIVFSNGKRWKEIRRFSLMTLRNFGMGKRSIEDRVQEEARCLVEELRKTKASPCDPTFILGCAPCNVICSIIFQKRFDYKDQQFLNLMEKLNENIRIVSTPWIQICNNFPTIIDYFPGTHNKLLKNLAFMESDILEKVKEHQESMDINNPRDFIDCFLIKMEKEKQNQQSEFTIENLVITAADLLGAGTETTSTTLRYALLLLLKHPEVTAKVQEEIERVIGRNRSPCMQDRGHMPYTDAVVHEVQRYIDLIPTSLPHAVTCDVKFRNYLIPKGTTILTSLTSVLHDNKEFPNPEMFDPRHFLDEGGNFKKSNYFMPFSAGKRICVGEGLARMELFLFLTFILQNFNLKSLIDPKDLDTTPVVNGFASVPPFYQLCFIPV
Sequence of Cytochrome P450 2C9 (P11712 whole entry): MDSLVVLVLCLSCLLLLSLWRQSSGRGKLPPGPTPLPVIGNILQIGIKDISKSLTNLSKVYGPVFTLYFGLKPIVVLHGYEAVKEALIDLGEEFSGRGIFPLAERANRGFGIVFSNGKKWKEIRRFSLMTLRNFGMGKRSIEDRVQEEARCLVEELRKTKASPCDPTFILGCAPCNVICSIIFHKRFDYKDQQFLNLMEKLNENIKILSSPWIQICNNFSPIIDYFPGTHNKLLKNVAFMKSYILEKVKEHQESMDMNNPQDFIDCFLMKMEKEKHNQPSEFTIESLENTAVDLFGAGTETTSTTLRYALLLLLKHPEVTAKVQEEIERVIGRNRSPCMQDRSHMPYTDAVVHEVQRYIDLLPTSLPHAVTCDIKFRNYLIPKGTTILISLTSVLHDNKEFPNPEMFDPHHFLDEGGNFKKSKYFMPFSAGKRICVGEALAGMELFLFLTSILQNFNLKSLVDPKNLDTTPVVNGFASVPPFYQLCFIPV
Sequence of Cytochrome P450 2D6 (P10635 whole entry): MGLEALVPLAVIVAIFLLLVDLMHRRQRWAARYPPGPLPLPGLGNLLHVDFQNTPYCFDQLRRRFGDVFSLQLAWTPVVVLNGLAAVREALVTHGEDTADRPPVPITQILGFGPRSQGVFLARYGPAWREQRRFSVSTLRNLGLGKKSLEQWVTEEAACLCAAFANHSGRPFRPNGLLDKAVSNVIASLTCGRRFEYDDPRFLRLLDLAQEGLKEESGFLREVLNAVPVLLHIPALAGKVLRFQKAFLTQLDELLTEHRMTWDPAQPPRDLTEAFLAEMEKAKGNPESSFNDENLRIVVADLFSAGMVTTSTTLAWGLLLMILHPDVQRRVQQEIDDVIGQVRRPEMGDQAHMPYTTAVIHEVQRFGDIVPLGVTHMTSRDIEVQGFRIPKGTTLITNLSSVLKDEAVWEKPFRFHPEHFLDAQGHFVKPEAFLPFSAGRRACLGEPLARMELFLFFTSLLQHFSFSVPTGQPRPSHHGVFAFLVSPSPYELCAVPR

In the case of `CCC[C@H](NC(=O)[C@@H]1[C@H]2CCC[C@H]2CN1C(=O)[C@@H](NC(=O)[C@@H](NC(=O)c1cnccn1)C1CCCCC1)C(C)(C)C)C(=O)C(=O)NC1CC1`, the IC50 [1] is reported as 180 nM, the EC50 (enterovirus D68 [2]) is reported as 450 nM and the CC50 (RD) is reported as 83200 nM. It also gave a Ki [3] of 824 nM, an EC50 (enterovirus D68 [4]) of 52.1 nM and an EC50 (enterovirus D68 [5]) of 368 nM. For the same molecule, the EC50 (enterovirus D68 [6]) was 828 nM, the EC50 (enterovirus D68 [7]) was 836 nM and the EC50 (enterovirus D68 [8]) was 209 nM.

`CCC[C@H](NC(=O)[C@@H]1[C@H]2CCC[C@H]2CN1C(=O)[C@@H](NC(=O)CC12CC3CC(CC(C3)C1)C2)C(C)(C)C)C(=O)C(=O)NC1CC1` gave an IC50 [1] of 80 nM, an EC50 (enterovirus D68 [2]) of 160 nM and a CC50 [9] of 36200 nM. The Ki [3] was 58.6 nM.

For `CC(C)(C)[C@H](NC(=O)CC12CC3CC(CC(C3)C1)C2)C(=O)N1C[C@@H]2CCC[C@@H]2[C@H]1C(=O)N[C@H](C(=O)C(=O)NC1CC1)C1CCCC1`, the IC50 [1] was 200 nM, the EC50 (enterovirus D68 [2]) was 110 nM and the CC50 [9] was greater than 150000 nM. For the same molecule, the Ki [3] was 112 nM and the EC50 (enterovirus D68 [4]) was 15.9 nM.

`CC(C)(C)[C@H](NC(=O)CC12CC3CC(CC(C3)C1)C2)C(=O)N1C[C@@H]2CCC[C@@H]2[C@H]1C(=O)NC1(C(=O)C(=O)NC2CC2)CCC1` showed an IC50 [1] of 4810 nM, an EC50 (enterovirus D68 [2]) of 3230 nM and a CC50 [9] greater than 150000 nM.

In the case of `CC(C)(C)[C@H](NC(=O)CC12CC3CC(CC(C3)C1)C2)C(=O)N1C[C@@H]2CCC[C@@H]2[C@H]1C(=O)N[C@@H](Cc1ccccc1)C(=O)C(=O)NC1CC1`, the IC50 [1] is reported as 90 nM, the EC50 (enterovirus D68 [2]) is reported as 250 nM and the CC50 (RD) is reported as 17400 nM.

For `CC(C)(C)[C@H](NC(=O)CC12CC3CC(CC(C3)C1)C2)C(=O)N1C[C@@H]2CCC[C@@H]2[C@H]1C(=O)NC1(C(=O)C(=O)NC2CC2)CCCCC1`, the IC50 [1] was 740 nM, the EC50 (enterovirus D68 [2]) was 1010 nM and the CC50 [9] was greater than 150000 nM.

In the case of `CC(C)(C)[C@H](NC(=O)CC12CC3CC(CC(C3)C1)C2)C(=O)N1C[C@@H]2CCC[C@@H]2[C@H]1C(=O)N[C@H](C=O)Cc1ccc(F)cc1`, the IC50 [1] is reported as 1820 nM, the EC50 (enterovirus D68 [2]) is reported as 1300 nM and the CC50 [9] is reported as 17300 nM. For the same molecule, the Ki [3] was 276 nM.

For `CC(C)(C)[C@H](NC(=O)CC12CC3CC(CC(C3)C1)C2)C(=O)N1C[C@@H]2CCC[C@@H]2[C@H]1C(=O)N[C@H](C(=O)C(=O)NC1CC1)C1CCCCC1`, the IC50 [1] was 90 nM, the EC50 (enterovirus D68 [2]) was 130 nM and the CC50 [9] was greater than 150000 nM. It also gave a Ki [3] of 51.4 nM, an EC50 (enterovirus D68 [4]) of 15.9 nM and an EC50 (enterovirus D68 [5]) of 101 nM. For the same molecule, the EC50 (enterovirus D68 [6]) was 269 nM, the EC50 (enterovirus D68 [7]) was 246 nM and the EC50 (enterovirus D68 [8]) was 46.7 nM. For the same molecule, the IC50 (Cytochrome P450 1A2) was greater than 50000 nM, the IC50 (Cytochrome P450 2C9) was greater than 50000 nM and the IC50 (Cytochrome P450 2C19) was greater than 50000 nM. The IC50 (Cytochrome P450 2D6) was greater than 50000 nM, the IC50 (Cytochrome P450 3A) was 570 nM and the Activity [10] was “Non-Toxic”. The Activity [11] was “Non-Toxic” and the Activity [12] was “Non-Toxic”.

Work on `CCC(C)[C@H](NC(=O)[C@@H]1[C@H]2CCC[C@H]2CN1C(=O)[C@@H](NC(=O)CC12CC3CC(CC(C3)C1)C2)C(C)(C)C)C(=O)C(=O)NC1CC1` (some centres not stated) yielded an IC50 [1] of 150 nM, an EC50 (enterovirus D68 [2]) of 160 nM and a CC50 [9] greater than 150000 nM. For the same molecule, the EC50 (enterovirus D68 [4]) was 13.5 nM.
